According to ChEMBL document CHEMBL3813688, “Synthesis, antitumor activity and mechanism of action of novel 1,3-thiazole derivatives containing hydrazide-hydrazone and carboxamide moiety” (Bioorg Med Chem Lett, 2016):
Values after ≈ are worked out from the molar mass of the structure shown.

Legend:
HeLa [1] = experiment: Cytotoxicity against human HeLa cells assessed as cell growth inhibition at 20 ug/ml after 72 hrs by MTT assay; format: functional; details: read-out: GI
MCF7 [2] = experiment: Cytotoxicity against human MCF7 cells assessed as cell growth inhibition at 20 ug/ml after 72 hrs by MTT assay; format: functional; details: MCF7, 72 h, read-out: GI
[3] = test system: MCF-7, HepG2, BGC-823, HeLa, A549 cancer cell lines (Homo sapiens); experiment: Cytotoxicity against human MCF-7, HepG2, BGC-823, HeLa and A549 cells assessed as cell growth inhibition at 20 ug/ml after 72 hrs by MTT assay; details: read-out: GI
[4] = Cytotoxicity against human BCG823 cells assessed as cell growth inhibition at 20 ug/ml after 72 hrs by MTT assay; format: functional; details: BCG823, 72 h, read-out: GI
A549 [5] = experiment: Cytotoxicity against human A549 cells assessed as cell growth inhibition at 20 ug/ml after 72 hrs by MTT assay; format: functional; details: A549, 72 h, read-out: GI
HepG2 [6] = experiment: Cytotoxicity against human HepG2 cells assessed as cell growth inhibition at 20 ug/ml after 72 hrs by MTT assay; format: functional; details: HepG2, 72 h, read-out: GI
MCF7 [7] = experiment: Cytotoxicity against human MCF7 cells assessed as cell growth inhibition after 72 hrs by MTT assay; format: functional, cell-based; details: MCF7, 72 h
How it was run: (§1)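 MTT growth assay in human cancer lines (MCF-7, HepG2, BGC-823, HeLa, A549), 72 h after treatment; 5-fluorouracil as reference. IC50 (μg/mL) taken as concentration giving 50% growth inhibition versus untreated control.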

HepG2 [8] = experiment: Cytotoxicity against human HepG2 cells assessed as cell growth inhibition after 72 hrs by MTT assay; format: functional, cell-based; details: HepG2, 72 h; how it was run: as §1
A549 [9] = experiment: Cytotoxicity against human A549 cells assessed as cell growth inhibition after 72 hrs by MTT assay; format: functional, cell-based; details: A549, 72 h; how it was run: as §1
HeLa [10] = experiment: Cytotoxicity against human HeLa cells assessed as cell growth inhibition after 72 hrs by MTT assay; format: functional, cell-based; how it was run: as §1
[11] = Cytotoxicity against human BCG823 cells assessed as cell growth inhibition after 72 hrs by MTT assay; format: functional, cell-based; details: BCG823, 72 h; how it was run: as §1

| SMILES | inhibition of growth at 20 µg/mL (HeLa [1]) [%] | inhibition of growth at 20 µg/mL (MCF7 [2]) [%] | inhibition at 72 h, 20 ug/ml [3] [%] | inhibition of growth at 20 µg/mL [4] [%] | inhibition of growth at 20 µg/mL (A549 [5]) [%] | inhibition of growth at 20 µg/mL (HepG2 [6]) [%] | IC50 (MCF7 [7]) [µg/mL] | IC50 (HepG2 [8]) [µg/mL] | IC50 (A549 [9]) [µg/mL] | IC50 (HeLa [10]) [µg/mL] | IC50 [11] [µg/mL] |
| --- | --- | --- | --- | --- | --- | --- | --- | --- | --- | --- | --- |
| CCOC(=O)c1sc(NC)nc1C(F)(F)F | < 10 | < 10 | < 10 | < 10 | < 10 | < 10 | – | – | – | – | – |
| CN(C(=O)NC(=O)c1c(Cl)cccc1Cl)c1nc(C(F)(F)F)c(C(=O)N/N=C/c2ccccc2C(F)(F)F)s1 | – | – | – | – | – | – | 6.24 (≈ 10.2 µM) | 8.95 (≈ 14.6 µM) | 12 (≈ 19.6 µM) | 5.23 (≈ 8.54 µM) | 4.12 (≈ 6.73 µM) |
| CN(C(=O)NC(=O)c1ccc(Cl)cc1Cl)c1nc(C(F)(F)F)c(C(=O)N/N=C/c2ccccc2C(F)(F)F)s1 | – | – | – | – | – | – | 9.12 (≈ 14.9 µM) | 10.7 (≈ 17.4 µM) | 15.3 (≈ 25 µM) | 9 (≈ 14.7 µM) | 5.73 (≈ 9.36 µM) |
| CN(C(=O)NC(=O)c1c(F)cccc1F)c1nc(C(F)(F)F)c(C(=O)N/N=C/c2cccc(C(F)(F)F)c2)s1 | – | – | – | – | – | – | 21.8 (≈ 37.6 µM) | 27.9 (≈ 48.1 µM) | 27.6 (≈ 47.6 µM) | 21.6 (≈ 37.3 µM) | 25.9 (≈ 44.6 µM) |
| CN(C(=O)NC(=O)c1c(F)cccc1F)c1nc(C(F)(F)F)c(C(=O)N/N=C/c2ccccc2C(F)(F)F)s1 | – | – | – | – | – | – | 20.4 (≈ 35.3 µM) | 26.1 (≈ 45 µM) | 17.9 (≈ 30.9 µM) | 19.6 (≈ 33.8 µM) | 16.9 (≈ 29.3 µM) |
| CN(C(=O)NC(=O)c1cccc(C(F)(F)F)c1)c1nc(C(F)(F)F)c(C(=O)N/N=C/c2ccccc2C(F)(F)F)s1 | – | – | – | – | – | – | 7.69 (≈ 12.6 µM) | 10.4 (≈ 17 µM) | 12.1 (≈ 19.8 µM) | 7.37 (≈ 12.1 µM) | 7.29 (≈ 11.9 µM) |
| CN(C(=O)NC(=O)c1c(F)cccc1F)c1nc(C(F)(F)F)c(C(=O)N/N=C/c2cc(C(F)(F)F)cc(C(F)(F)F)c2)s1 | – | – | – | – | – | – | 6.85 (≈ 10.6 µM) | 6.28 (≈ 9.7 µM) | 17.3 (≈ 26.7 µM) | 5.62 (≈ 8.68 µM) | 5.28 (≈ 8.16 µM) |
| Cc1nc(N(C)C(=O)NC(=O)c2c(F)cccc2F)sc1C(=O)N/N=C/c1ccccc1Cl | – | – | – | – | – | – | – | > 100 | – | – | – |
| CN(C(=O)NC(=O)c1ccccc1F)c1nc(C(F)(F)F)c(C(=O)N/N=C/c2cc(C(F)(F)F)cc(C(F)(F)F)c2)s1 | – | – | – | – | – | – | 6.16 (≈ 9.79 µM) | 4.47 (≈ 7.1 µM) | 5.43 (≈ 8.63 µM) | 4.98 (≈ 7.91 µM) | 4.23 (≈ 6.72 µM) |
| CN(C(=O)NC(=O)c1ccccc1F)c1nc(C(F)(F)F)c(C(=O)N/N=C/c2ccccc2C(F)(F)F)s1 | – | – | – | – | – | – | 12.2 (≈ 21.8 µM) | 5.39 (≈ 9.6 µM) | 6.32 (≈ 11.3 µM) | 10.1 (≈ 18 µM) | 4.67 (≈ 8.32 µM) |
| Cc1nc(N(C)C(=O)NC(=O)c2c(F)cccc2F)sc1C(=O)N/N=C/c1ccccc1 | – | – | – | – | – | – | – | 54.3 (≈ 119 µM) | – | – | – |
| CN(C(=O)NC(=O)c1cccc(C(F)(F)F)c1)c1nc(C(F)(F)F)c(C(=O)N/N=C/c2ccc(C(F)(F)F)cc2)s1 | – | – | – | – | – | – | 6.5 (≈ 10.6 µM) | 7.71 (≈ 12.6 µM) | 6.2 (≈ 10.1 µM) | 7.35 (≈ 12 µM) | 4.22 (≈ 6.9 µM) |
| CN(C(=O)NC(=O)c1cccc(C(F)(F)F)c1)c1nc(C(F)(F)F)c(C(=O)N/N=C/c2cccc(C(F)(F)F)c2)s1 | – | – | – | – | – | – | 3.7 (≈ 6.05 µM) | 5.79 (≈ 9.47 µM) | 8.16 (≈ 13.3 µM) | 4.81 (≈ 7.87 µM) | 4.6 (≈ 7.52 µM) |
| CN(C(=O)NC(=O)c1ccccc1[N+](=O)[O-])c1nc(C(F)(F)F)c(C(=O)N/N=C/c2ccc([N+](=O)[O-])cc2)s1 | – | – | – | – | – | – | 21.2 (≈ 37.5 µM) | 25.2 (≈ 44.6 µM) | 17.6 (≈ 31.2 µM) | 18.4 (≈ 32.6 µM) | 15.7 (≈ 27.7 µM) |
| CN(C(=O)NC(=O)c1ccccc1)c1nc(C(F)(F)F)c(C(=O)N/N=C/c2cccc([N+](=O)[O-])c2)s1 | – | – | – | – | – | – | 15.4 (≈ 29.6 µM) | 14.3 (≈ 27.5 µM) | 20.7 (≈ 39.7 µM) | 11.2 (≈ 21.6 µM) | 13.6 (≈ 26.1 µM) |
| CN(C(=O)NC(=O)c1ccc(C(F)(F)F)cc1)c1nc(C(F)(F)F)c(C(=O)N/N=C/c2ccc(C(F)(F)F)cc2)s1 | – | – | – | – | – | – | > 100 | > 100 | > 100 | > 100 | > 100 |
| CN(C(=O)NC(=O)c1ccc([N+](=O)[O-])cc1)c1nc(C(F)(F)F)c(C(=O)N/N=C/c2cccc(C(F)(F)F)c2)s1 | – | – | – | – | – | – | 4.39 (≈ 7.46 µM) | 4.73 (≈ 8.04 µM) | 5.42 (≈ 9.21 µM) | 4.12 (≈ 7 µM) | 1.67 (≈ 2.84 µM) |
| Cc1nc(N(C)C(=O)NC(=O)c2c(F)cccc2F)sc1C(=O)N/N=C/c1cccc(C(F)(F)F)c1 | – | – | – | – | – | – | 28.1 (≈ 53.6 µM) | 31.6 (≈ 60.1 µM) | 30.3 (≈ 57.7 µM) | 26.8 (≈ 51 µM) | 32.6 (≈ 62.1 µM) |
| Cc1nc(N(C)C(=O)NC(=O)c2c(F)cccc2F)sc1C(=O)N/N=C/c1ccc(Cl)cc1Cl | – | – | – | – | – | – | – | 70 (≈ 133 µM) | – | – | – |
| CN(C(=O)NC(=O)c1ccc([N+](=O)[O-])cc1)c1nc(C(F)(F)F)c(C(=O)N/N=C/c2ccc([N+](=O)[O-])cc2)s1 | – | – | – | – | – | – | 9.24 (≈ 16.3 µM) | 12.3 (≈ 21.8 µM) | 8.98 (≈ 15.9 µM) | 8.42 (≈ 14.9 µM) | 7.45 (≈ 13.2 µM) |
